In the array DNA melting data of Ke et al. (doi:10.1101/2024.01.08.574731):

Tests used:
[1] = folding enthalpy; higher = less favourable; fluorescence melt of hairpins on a sequencing array, two-state fit; conditions: sodium 0.088 M
How it was run: (§1)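 To match UV melts, fitted temperatures were raised by 9.35 °C. These fits were bootstrapped two-state models that gave melting temperature and folding enthalpy, combined by inverse variance over four replicates. The input was normalised Cy3 fluorescence of library hairpins with annealed Cy3 and quencher oligos on a sequenced MiSeq flow cell, imaged in 50 mM Na-HEPES pH 8.0, 25 mM NaCl in 2.5 °C steps up to 60 °C.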

[2] = melting temperature; fluorescence melt of hairpins on a sequencing array, two-state fit, raised by 9.35 °C to match UV melts; conditions: sodium 0.088 M
How it was run: as §1

| Sequence | folding enthalpy [1] [kcal/mol] | Tm [2] [°C] |
| --- | --- | --- |
| GTCCACGAAAGTGCTGAC ((((((....)))..))) | -14.7 | 33.9 |
| GGCCCTCCGAAAGGAGCC (((..(((....)))))) | -10.6 | 38.4 |
| CGCGGACGTTTCCGCG ((((((....)))))) | -31.9 | 69.2 |
| GTAATGGGAAACCGTTAC ((((.((....)).)))) | -34.3 | 44.1 |
| GATCGGGGAGCCGATC ((((((....)))))) | -35.1 | 59.5 |
| GTTACGCGAAAGCGAAAC (((.(((....))).))) | -23.5 | 51.1 |
| GTCCCTCGAAAGAGCGAC (((.(((....))).))) | -26.8 | 40.1 |
| GAACGGGGAAACCCGCTC ((.((((....)))).)) | -16.3 | 45.3 |
| CGAGGACGGAAACGTTCG (((..(((....)))))) | -19.8 | 43.1 |
| GCCGGGCGAAAGCTCAGC ((.(.((....)).).)) | -16.9 | 44.4 |
| GGAGGGGGAAACCCCCCC ((.((((....)))).)) | -14.9 | 50.9 |
| GATCATCATATGATC ((((((...)))))) | -35.5 | 47.2 |
| GCTTGGCGAAAGCAACGC ((.(.((....)).).)) | -10.5 | 33.5 |
| GAGGACCGAAAGGTTCTC (((.(((....))).))) | -35.2 | 59.4 |
| GGTAGCGAAAGCTGTACC ((((((....)))..))) | -19.9 | 40.7 |
| GGACAGGAAACTGTCC ((((((....)))))) | -43 | 62.8 |
| GATCTAGCCCTAGATC ((((((....)))))) | -37 | 45.6 |
| GTGACCCGAAAGGGCCAC (((.(((....))).))) | -41 | 59.5 |
| GATCAAGGGTTTGATC ((((((....)))))) | -26.2 | 43 |
| GATCTCTACCGAGATC ((((((....)))))) | -37.1 | 51.7 |
| GTAAAGCGAAAGCTATAC (((.(((....))).))) | -15.6 | 41.3 |
| GATCAACGACTTGATC ((((((....)))))) | -32.3 | 40.7 |
| GATCGACCGATCGATC ((((((....)))))) | -25.4 | 51.6 |

| Sequence | folding enthalpy [1] [kcal/mol] | Tm [2] [°C] |
| --- | --- | --- |
| GCTTCTGGAAACAGAGGC ((.((((....)))).)) | -33 | 48.3 |
| GCCTTGCGAAAGCAGTGC ((..(((....)))..)) | -11.6 | 45.1 |
| GAAAGCGAAAGCTACTTC ((((((....)))..))) | -14.6 | 35.9 |
| GCCAGGCGAAAGCTGGGC (((..((....))..))) | -27.1 | 62.9 |
| GAAGTCCGAAAGGATTC (((.(((....)))))) | -14.1 | 33.8 |
| GTTCGTGGAAACATGGAC ((.(.((....)).).)) | -16.1 | 34.7 |
| GGTTTCGAAAGAAACC ((((((....)))))) | -40.8 | 64.2 |
| GGGCTGTCGAAAGACCCC (((..(((....)))))) | -18.4 | 44.1 |
| GTTATCGGAAACGATGAC ((.((((....)))).)) | -25.2 | 47.1 |
| GTGGGTGGAAACACTCAC (((.(((....))).))) | -37.2 | 52.1 |
| CGACCGGAAACGGATTCG ((((((....)))..))) | -16.2 | 33.6 |
| GGGTCAACGAAAGTTCCC (((..(((....)))))) | -18.8 | 34.7 |
| GATCTGCCAACAGATC ((((((....)))))) | -38.3 | 50 |
| GCGTGCGGAAACGCGTGC ((..(((....)))..)) | -27.6 | 53.5 |
| TCATCGAAAGATGA (((((....))))) | -22.9 | 49.7 |
| GGTAGCCGAAAGGCGACC (((.(((....))).))) | -24.5 | 66.9 |
| GAGGAAGGAAACTTCCCC (.(((((....))))).) | -11 | 35.2 |
| GATCTAGGAAACTAGACC (.(((((....))))).) | -14.8 | 29.3 |
| GATCAGACAGCTGATC ((((((....)))))) | -32 | 45.3 |
| GTATTCCCGAAAGGGTAC (((..(((....)))))) | -8.03 | 32.9 |
| GGTACGGGAAACCGTGTC (..((((....))))..) | -14.1 | 35.3 |
| GTCGGTGCGAAAGCAGAC (((..(((....)))))) | -14.2 | 45.2 |
| GCTATGCCGAAAGGCAGC (((..(((....)))))) | -12.1 | 40.2 |

| Sequence | folding enthalpy [1] [kcal/mol] | Tm [2] [°C] |
| --- | --- | --- |
| GATCGATTTGTCGATC ((((((....)))))) | -41.5 | 55.5 |
| GTCTATGGAAACATAGAC (((((((....))))))) | -42.7 | 54.9 |
| GTCTACCCGAAAGGGGAC (((..(((....)))))) | -13.8 | 36.2 |
| GTGGGCGAAAGCCGGCAC ((((((....)))..))) | -12.1 | 45.8 |
| GGGTAGGCGAAAGCCCCC (((..(((....)))))) | -16.9 | 53 |
| GCAACAGGAAACCGTTGC (((((.(....).))))) | -43.8 | 50.4 |
| GGAGACGAAAGTCTCTCC ((((((....)))..))) | -9.83 | 54.5 |
| GTGGATTCGAAAGAACAC (((..(((....)))))) | -17.4 | 32 |
| GATCAGTGTTCTGATC ((((((....)))))) | -37.3 | 50.2 |
| GTCCCCGAAAGGGTAGAC ((((((....)))..))) | -16.1 | 40.6 |
| GTGACCGAAAGGTCCAC ((((((....))).))) | -11.3 | 47.1 |
| GATCAGGATGCTGATC ((((((....)))))) | -43.3 | 50.3 |
| GTGGACGCGAAAGCGCAC (((..(((....)))))) | -15.4 | 47.8 |
| GCAATGCGAAAGCAGTGC (((.(((....))).))) | -33.6 | 65.6 |
| GTCCACGAAAGTGTGGAC ((((((....)))..))) | -27.1 | 55.8 |
| GCATGAGGAAACTTGTGC (((..((....))..))) | -26.6 | 35.9 |
| GTCCCAGGAAACTGAGAC (((.(((....))).))) | -28 | 39 |
| GATCGCATGAGCGATC ((((((....)))))) | -27.4 | 69.3 |
| GTGATTGAAAAATCAC ((((((....)))))) | -29.5 | 51.7 |
| GATGCCGGAAACGGTATC (((.(((....))).))) | -42.9 | 53.9 |
| GTCCTCGAAAGAGTAGAC ((((((....)))..))) | -19.8 | 35.9 |
| CAGTGGAAACACTG (((((....))))) | -23 | 51.7 |
| GAGAGCGAAAGCTTCCTC ((((((....)))..))) | -10.7 | 27.3 |

| Sequence | folding enthalpy [1] [kcal/mol] | Tm [2] [°C] |
| --- | --- | --- |
| GGAGGAACGAAAGTTTCC (((..(((....)))))) | -16.2 | 30.4 |
| GCCCACCGAAAGGTGGC (((.(((....)))))) | -9.61 | 62.3 |
| GTAAAAGCGAAAGCTTAC (((..(((....)))))) | -11.6 | 35.9 |
| GTGAAAGGAAACTCTCAC ((((.((....)).)))) | -12.6 | 26.5 |
| TCGTGGAAACACGA (((((....))))) | -18.3 | 53.7 |
| GAACCGGGAAACCGGTCC (.(((((....))))).) | -11.6 | 41.2 |
| GAAACCCGAAAGGGCTTC (((.(((....))).))) | -24.9 | 46.4 |
| GTGCTCGAAAGAGAGCAC ((((((....)))..))) | -34.2 | 58.2 |
| GTACCGGGAAACCGACAC ((..(((....)))..)) | -8.42 | 22.9 |
| GACGAAGCGAAAGCTGTC (((..(((....)))))) | -16.7 | 45.4 |
| GCGTGGGACGC ((((...)))) | -16.9 | 52.4 |
| GGAGTTCGAAAGAAGTCC (((.(((....))).))) | -41.3 | 54.1 |
| GTCCACGGAAACGTGGGC (.(((((....))))).) | -28.2 | 62.1 |
| GGATGGGGAAACTCATCC (((((.(....).))))) | -41 | 49.2 |
| GCAGAACGAAAGTTTGC (((.(((....)))))) | -25.9 | 44.7 |
| GCTGCAGGAAACTACAGC ((((.((....)).)))) | -33.9 | 45.6 |
| GGCGCGGGAAACCGCACC ((.((((....)))).)) | -22.4 | 61.7 |
| CGGCGCCGGAAACGGCCG (((..(((....)))))) | -8.91 | 54.8 |
| GATCGCAAGCGCGATC ((((((....)))))) | -31 | 67.8 |
| GTAGAGTCGAAAGACTAC (((..(((....)))))) | -10.8 | 35.1 |
| GATCATAAGAATGATC ((((((....)))))) | -27.7 | 40.1 |
| GTAAAAGAAATTTTAC ((((((....)))))) | -13 | 30.8 |
| GATCGCACAGGCGATC ((((((....)))))) | -33 | 68.1 |
